Results from paper PMC9050161 (RSC Advances, 2020).

Assays:
UGT1A7 = biological target: T1, UGT1A7 (Homo sapiens, UniProt Q9HAW7); assay: Inhibition of UGT1A7; format: biochemical
T1 sequence (Q9HAW7 26-530): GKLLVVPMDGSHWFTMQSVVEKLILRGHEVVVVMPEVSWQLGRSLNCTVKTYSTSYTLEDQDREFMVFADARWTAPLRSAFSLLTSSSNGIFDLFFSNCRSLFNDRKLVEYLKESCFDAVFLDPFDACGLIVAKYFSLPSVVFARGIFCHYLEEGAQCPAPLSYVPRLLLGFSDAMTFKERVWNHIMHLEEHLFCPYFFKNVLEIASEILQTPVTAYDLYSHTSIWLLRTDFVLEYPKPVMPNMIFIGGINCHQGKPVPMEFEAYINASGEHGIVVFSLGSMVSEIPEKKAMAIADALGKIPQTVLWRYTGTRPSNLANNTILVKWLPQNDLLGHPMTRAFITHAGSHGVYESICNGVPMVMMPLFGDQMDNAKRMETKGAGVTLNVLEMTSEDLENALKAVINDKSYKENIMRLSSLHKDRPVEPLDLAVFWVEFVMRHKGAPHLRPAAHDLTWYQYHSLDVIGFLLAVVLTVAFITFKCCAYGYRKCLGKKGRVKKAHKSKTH
Procedure, shortened: (§1)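 Recombinant human UGTs screened with probe substrates: β-estradiol for UGT1A1, propofol for 1A9, and 4-methylumbelliferone for 1A3, 1A6, 1A7, 1A8, 1A10, 2B4, 2B7, 2B10, 2B15 and 2B17. Incubated at 37 °C without (control) or with test compound at 1, 10 or 100 μM. Glucuronide formation measured relative to control; triplicate.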

CYP2E1 = CYP2E1 (Homo sapiens, UniProt P05181); assay: Inhibition of CYP2E1; format: biochemical
Procedure, shortened: (§2)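 Recombinant human CYPs at 0.1 mg mL−1 protein, each with its probe substrate near Km: coumarin 100 μM (2A6), bupropion 100 μM (2B6), paclitaxel 60 μM (2C8), tolbutamide 200 μM (2C9), mephenytoin 100 μM (2C19), chlorzoxazone 200 μM (2E1). Incubated at 37 °C with or without test compound at 1, 10 or 100 μM. UHPLC-TQD-MS read-out; triplicate.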

CYP3A4 = CYP3A4 (Homo sapiens, UniProt P08684); assay: Inhibition of CYP3A4; format: biochemical; conditions: PI-103 1, 10 and 100 μM
Procedure, shortened: (§3)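 Recombinant human CYPs at 0.05 mg mL−1 protein, each with its probe substrate near Km: ethoxyresorufin 1 μM (CYP1A1), phenacetin 100 μM (CYP1A2), nifedipine 40 μM (CYP3A4, 3A5). Incubated at 37 °C without (control) or with test compound at 1, 10 and 100 μM. Supernatant analysed by UHPLC-TQD-MS; activity relative to control; triplicate.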

mice = conditions: cited from earlier work
UGT1A8 = UGT1A8 (Homo sapiens, UniProt Q9HAW9); assay: Inhibition of UGT1A8; format: biochemical; conditions: PI-103 1, 10 and 100 μM
Procedure, shortened: as §1

UGT1A1 = UGT1A1 (Homo sapiens, UniProt P22309); assay: Inhibition of UGT1A1; format: biochemical; conditions: PI-103 1, 10 and 100 μM
Procedure, shortened: as §1

CYP1A1 = CYP1A1 (Homo sapiens, UniProt P04798); assay: Inhibition of CYP1A1; format: biochemical
Procedure, shortened: as §3

DNA-PK = conditions: cited from earlier work
UGT2B10 = UGT2B10 (Homo sapiens, UniProt P36537); assay: Inhibition of UGT2B10; format: biochemical; conditions: PI-103 1, 10 and 100 μM
Procedure, shortened: as §1

CYP2C9 = CYP2C9 (Homo sapiens, UniProt P11712); assay: Inhibition of CYP2C9; format: biochemical
Procedure, shortened: as §2

UGT1A10 = UGT1A10 (Homo sapiens, UniProt Q9HAW8); assay: Inhibition of UGT1A10; format: biochemical; conditions: PI-103 1, 10 and 100 μM
Procedure, shortened: as §1

CYP2C8 = CYP2C8 (Homo sapiens, UniProt P10632); assay: Inhibition of CYP2C8; format: biochemical; conditions: PI-103 1, 10 and 100 μM
Procedure, shortened: as §2

UGT2B7 = biological target: T2, UGT2B7 (Homo sapiens, UniProt P16662); assay: Inhibition of UGT2B7; format: biochemical
T2 sequence (P16662 24-529): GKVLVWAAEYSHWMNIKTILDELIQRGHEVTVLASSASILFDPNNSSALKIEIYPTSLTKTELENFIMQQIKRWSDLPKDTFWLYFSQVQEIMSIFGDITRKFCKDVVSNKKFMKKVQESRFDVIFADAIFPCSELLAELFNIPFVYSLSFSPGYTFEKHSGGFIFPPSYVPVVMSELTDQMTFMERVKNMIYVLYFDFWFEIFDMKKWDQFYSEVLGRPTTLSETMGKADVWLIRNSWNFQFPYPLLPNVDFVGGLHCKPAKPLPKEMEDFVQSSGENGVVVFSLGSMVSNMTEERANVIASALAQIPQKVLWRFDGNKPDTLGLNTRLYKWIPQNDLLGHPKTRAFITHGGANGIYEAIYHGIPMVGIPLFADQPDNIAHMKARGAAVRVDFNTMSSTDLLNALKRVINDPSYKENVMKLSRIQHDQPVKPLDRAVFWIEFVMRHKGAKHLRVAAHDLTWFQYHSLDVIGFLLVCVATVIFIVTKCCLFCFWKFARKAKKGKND
Procedure, shortened: as §1

CYP3A5 = CYP3A5 (Homo sapiens, UniProt P20815); assay: Inhibition of CYP3A5; format: biochemical; conditions: PI-103 1, 10 and 100 μM
Procedure, shortened: as §3

MRP1 = MRP1 (Homo sapiens, UniProt P33527); assay: M2 excretion in HeLa1A9 cells after shRNA knock-down of MRP1; format: cell-based; conditions: MRP1 partially silenced
Procedure, shortened: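 shRNA plasmid against BCRP, MRP1, MRP3 or MRP4 transfected into UGT1A9-expressing HeLa cells, then exposed to 5 μM test compound in HBSS. Medium sampled at 30–120 min with replacement; cells collected at 120 min. UHPLC gave extracellular and intracellular glucuronide, excretion rate, efflux clearance (excretion rate/intracellular concentration) and fraction metabolized (fmet), each compared with control. Triplicate.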

HeLa cells = assay: Toxicity of PI-103 in HeLa cells; format: cell-based, human; conditions: within the experimental concentrations (maximal 5 μM)
p110δ = conditions: cited from earlier work
UGT2B17 = UGT2B17 (Homo sapiens, UniProt O75795); assay: Inhibition of UGT2B17; format: biochemical; conditions: PI-103 1, 10 and 100 μM
Procedure, shortened: as §1

CYP2E1, sequence (P05181 whole entry): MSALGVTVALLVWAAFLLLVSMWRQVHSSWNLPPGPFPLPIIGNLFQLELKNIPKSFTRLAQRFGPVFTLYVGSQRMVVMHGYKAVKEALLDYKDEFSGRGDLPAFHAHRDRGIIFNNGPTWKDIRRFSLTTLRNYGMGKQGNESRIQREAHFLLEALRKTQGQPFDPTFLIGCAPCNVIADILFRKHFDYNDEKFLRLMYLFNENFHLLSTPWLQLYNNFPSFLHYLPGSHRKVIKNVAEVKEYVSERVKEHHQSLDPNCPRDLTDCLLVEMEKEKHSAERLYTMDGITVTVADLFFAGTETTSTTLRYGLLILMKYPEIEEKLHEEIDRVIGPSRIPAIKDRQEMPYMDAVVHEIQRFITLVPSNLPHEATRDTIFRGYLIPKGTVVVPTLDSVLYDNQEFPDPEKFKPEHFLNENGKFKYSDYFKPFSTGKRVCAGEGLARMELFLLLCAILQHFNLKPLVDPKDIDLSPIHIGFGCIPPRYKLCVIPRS
CYP2C9, sequence (P11712 whole entry): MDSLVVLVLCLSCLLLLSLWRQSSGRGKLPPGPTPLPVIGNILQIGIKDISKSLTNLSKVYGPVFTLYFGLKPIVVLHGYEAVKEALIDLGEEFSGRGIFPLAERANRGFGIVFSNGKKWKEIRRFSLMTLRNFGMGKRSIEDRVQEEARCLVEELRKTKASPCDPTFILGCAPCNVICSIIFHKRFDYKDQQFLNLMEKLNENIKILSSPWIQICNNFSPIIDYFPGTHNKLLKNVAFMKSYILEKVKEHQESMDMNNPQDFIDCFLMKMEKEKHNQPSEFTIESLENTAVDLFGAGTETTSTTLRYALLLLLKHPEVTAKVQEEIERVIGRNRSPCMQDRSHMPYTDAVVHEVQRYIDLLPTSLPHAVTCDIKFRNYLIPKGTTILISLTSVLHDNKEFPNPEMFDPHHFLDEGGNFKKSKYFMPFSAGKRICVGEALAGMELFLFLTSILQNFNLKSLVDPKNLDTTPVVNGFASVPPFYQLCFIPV
CYP1A1, sequence (P04798 whole entry): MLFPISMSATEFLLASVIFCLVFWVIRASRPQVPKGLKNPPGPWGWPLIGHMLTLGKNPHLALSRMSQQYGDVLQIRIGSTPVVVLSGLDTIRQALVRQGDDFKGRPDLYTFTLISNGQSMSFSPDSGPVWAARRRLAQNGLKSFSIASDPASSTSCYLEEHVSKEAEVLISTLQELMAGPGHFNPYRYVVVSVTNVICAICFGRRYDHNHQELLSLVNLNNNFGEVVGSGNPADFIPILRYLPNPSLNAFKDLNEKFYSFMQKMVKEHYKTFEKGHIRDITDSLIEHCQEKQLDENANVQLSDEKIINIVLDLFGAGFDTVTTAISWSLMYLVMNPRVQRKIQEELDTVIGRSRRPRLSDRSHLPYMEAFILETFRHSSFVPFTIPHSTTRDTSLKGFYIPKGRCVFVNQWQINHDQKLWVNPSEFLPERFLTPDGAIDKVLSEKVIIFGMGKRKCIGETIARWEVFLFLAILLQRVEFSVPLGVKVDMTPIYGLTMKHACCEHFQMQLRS
UGT1A1, sequence (P22309 26-533): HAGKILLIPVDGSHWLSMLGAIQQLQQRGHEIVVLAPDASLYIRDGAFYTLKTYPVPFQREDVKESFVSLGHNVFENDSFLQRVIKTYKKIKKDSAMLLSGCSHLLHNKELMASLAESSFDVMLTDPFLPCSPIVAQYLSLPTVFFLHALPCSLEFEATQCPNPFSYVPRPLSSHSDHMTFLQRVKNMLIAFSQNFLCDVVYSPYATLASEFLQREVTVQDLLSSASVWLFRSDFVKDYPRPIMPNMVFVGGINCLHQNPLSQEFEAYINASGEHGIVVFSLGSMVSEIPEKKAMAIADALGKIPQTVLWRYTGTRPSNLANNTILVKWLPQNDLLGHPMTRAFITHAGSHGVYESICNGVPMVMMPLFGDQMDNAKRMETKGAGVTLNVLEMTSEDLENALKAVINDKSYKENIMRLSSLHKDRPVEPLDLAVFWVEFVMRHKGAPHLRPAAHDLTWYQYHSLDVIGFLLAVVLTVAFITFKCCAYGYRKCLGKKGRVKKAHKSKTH
UGT1A10, sequence (Q9HAW8 26-530): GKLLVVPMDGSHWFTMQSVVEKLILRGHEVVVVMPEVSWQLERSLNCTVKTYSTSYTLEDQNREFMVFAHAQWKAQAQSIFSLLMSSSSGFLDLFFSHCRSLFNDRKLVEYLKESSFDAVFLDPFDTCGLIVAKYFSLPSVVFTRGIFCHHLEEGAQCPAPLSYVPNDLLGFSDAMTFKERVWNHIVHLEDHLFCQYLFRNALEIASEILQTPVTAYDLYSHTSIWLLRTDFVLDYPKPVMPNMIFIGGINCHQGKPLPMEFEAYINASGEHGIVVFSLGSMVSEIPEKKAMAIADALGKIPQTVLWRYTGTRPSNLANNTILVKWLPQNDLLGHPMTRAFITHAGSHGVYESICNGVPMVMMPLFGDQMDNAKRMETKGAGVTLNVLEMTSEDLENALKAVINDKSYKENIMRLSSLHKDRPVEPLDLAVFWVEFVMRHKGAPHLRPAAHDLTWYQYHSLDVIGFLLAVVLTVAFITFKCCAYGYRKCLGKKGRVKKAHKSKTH
CYP3A4, sequence (P08684 whole entry): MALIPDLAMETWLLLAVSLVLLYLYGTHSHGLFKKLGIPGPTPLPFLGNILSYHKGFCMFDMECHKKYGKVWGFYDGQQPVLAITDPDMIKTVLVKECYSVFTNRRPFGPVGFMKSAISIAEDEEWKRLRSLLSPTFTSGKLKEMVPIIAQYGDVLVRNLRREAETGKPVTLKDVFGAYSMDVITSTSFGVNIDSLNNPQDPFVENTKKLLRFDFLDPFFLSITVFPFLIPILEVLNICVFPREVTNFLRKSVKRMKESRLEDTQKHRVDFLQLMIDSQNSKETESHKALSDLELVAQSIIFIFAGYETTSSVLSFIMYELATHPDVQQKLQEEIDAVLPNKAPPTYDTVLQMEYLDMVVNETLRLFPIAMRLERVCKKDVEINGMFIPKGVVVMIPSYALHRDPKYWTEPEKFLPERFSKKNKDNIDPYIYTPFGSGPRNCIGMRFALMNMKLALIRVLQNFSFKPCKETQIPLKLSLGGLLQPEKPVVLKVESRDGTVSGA
CYP3A5, sequence (P20815 whole entry): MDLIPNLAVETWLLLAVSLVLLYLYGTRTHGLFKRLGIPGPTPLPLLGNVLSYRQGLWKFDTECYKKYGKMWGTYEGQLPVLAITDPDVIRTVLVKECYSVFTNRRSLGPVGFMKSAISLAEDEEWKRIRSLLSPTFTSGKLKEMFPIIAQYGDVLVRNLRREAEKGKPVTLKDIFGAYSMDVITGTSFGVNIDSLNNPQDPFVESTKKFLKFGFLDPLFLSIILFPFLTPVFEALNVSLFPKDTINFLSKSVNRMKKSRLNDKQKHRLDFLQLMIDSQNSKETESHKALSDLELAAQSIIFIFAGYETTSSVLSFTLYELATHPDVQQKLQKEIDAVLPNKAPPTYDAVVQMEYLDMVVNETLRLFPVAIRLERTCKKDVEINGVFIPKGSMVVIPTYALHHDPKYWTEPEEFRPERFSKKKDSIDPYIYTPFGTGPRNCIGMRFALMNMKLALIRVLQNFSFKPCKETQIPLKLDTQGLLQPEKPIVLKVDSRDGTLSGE
UGT2B10, sequence (P36537 24-528): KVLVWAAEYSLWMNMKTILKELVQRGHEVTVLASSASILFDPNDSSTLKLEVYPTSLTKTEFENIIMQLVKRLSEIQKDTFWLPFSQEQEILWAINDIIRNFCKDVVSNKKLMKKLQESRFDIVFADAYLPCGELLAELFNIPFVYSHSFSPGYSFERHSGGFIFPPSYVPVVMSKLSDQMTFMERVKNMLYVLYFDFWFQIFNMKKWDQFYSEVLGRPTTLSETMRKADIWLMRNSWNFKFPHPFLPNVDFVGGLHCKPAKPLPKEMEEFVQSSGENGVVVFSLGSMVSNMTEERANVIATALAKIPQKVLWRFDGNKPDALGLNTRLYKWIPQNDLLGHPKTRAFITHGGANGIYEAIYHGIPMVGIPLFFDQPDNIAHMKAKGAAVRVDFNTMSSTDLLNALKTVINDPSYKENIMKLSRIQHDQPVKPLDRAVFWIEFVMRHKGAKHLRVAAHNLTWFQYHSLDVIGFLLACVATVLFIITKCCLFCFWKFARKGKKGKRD
UGT1A8, sequence (Q9HAW9 26-530): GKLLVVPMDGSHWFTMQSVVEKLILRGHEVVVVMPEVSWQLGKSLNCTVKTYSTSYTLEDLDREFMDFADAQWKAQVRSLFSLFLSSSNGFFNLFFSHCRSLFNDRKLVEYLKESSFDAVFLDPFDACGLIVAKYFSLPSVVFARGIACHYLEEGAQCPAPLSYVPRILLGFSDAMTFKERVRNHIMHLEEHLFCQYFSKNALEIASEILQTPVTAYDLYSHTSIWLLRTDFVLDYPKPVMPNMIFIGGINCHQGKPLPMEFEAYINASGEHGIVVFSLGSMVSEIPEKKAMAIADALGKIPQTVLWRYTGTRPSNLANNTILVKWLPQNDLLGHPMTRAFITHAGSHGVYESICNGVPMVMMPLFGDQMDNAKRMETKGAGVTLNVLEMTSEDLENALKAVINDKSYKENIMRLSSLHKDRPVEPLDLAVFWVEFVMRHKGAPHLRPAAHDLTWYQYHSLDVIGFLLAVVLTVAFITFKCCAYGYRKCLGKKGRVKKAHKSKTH

With `Oc1cccc(-c2nc(N3CCOCC3)c3oc4ncccc4c3n2)c1` [PI-103] the IC50 (UGT1A7) was 6.25 ± 0.84 µM, the Ki (UGT1A7) was 5.64 ± 0.6 µM and the Type of inhibition (UGT1A7; UGT1A7, 4-MU) was “Noncompetitive”. The IC50 (CYP2E1) was 0.33 ± 0.04 µM, the Ki (CYP2E1) was 0.25 ± 0.01 µM and the residual activity (CYP2E1; CYP2E1, 100 μM PI-103) was 13.69 % of the negative control. The Type of inhibition (CYP2E1; CYP2E1, chlorzoxazone) was “Noncompetitive”, the inhibitory effect (CYP3A4) was “negligible or weak” and the toxicity in mice (mice) was “little toxicity”. The inhibitory effect (UGT1A8) was “negligible”, the inhibitory effect (UGT1A1) was “negligible” and the IC50 (CYP1A1) was 16.8 ± 1.76 µM. For the same molecule, the residual activity (CYP1A1; CYP1A1, 100 μM PI-103) was 21.39 % of the negative control, the IC50 (DNA-PK) was […] and the inhibitory effect (UGT2B10) was “negligible”. For the same molecule, the IC50 (CYP2C9) was 1.16 ± 0.15 µM, the Ki (CYP2C9) was 0.56 ± 0.12 µM and the residual activity (CYP2C9; CYP2C9, 100 μM PI-103) was 14.22 % of the negative control. For the same molecule, the Type of inhibition (CYP2C9; CYP2C9, tolbutamide) was “Mixed-type”, the α (CYP2C9; CYP2C9, tolbutamide, mixed-type model (selected)) was 2.45 ± 0.94 and the inhibitory effect (UGT1A10) was “negligible”. For the same molecule, the inhibitory effect (CYP2C8) was “negligible or weak”, the IC50 (UGT2B7) was 1.59 ± 0.21 µM and the Ki (UGT2B7) was 1.35 ± 0.15 µM. For the same molecule, the Type of inhibition (UGT2B7; UGT2B7, 4-MU) was “Noncompetitive”, the inhibitory effect (CYP3A5) was “negligible or weak” and the “reduction in fmet value” (MRP1) was 29.2%. For the same molecule, the “toxicity in HeLa cells” value (HeLa cells) was “no significant toxicities”, the IC50 (p110δ) was […] and the inhibitory effect (UGT2B17) was “negligible”.
